# Only some compounds are listed: those with a hit (about 4.1% of all), similar ones and a draw of the others.
# KCNQ1 act = potentiators or activators of human KCNQ1 potassium channel; P51787; CHO-K1 KCNQ1, thallium flux FluxOR fluorescence; hits give high values; B-score at 10 µM; actives 0.35% (n = 310,000);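 active means fluorescence ratio B-score, a plate-corrected score, at least three library SD, with initial intensity B-score within 5 SD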
#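 assay system = KCNQ1-transfected CHO-K1 cells | medium = assay buffer with matched DMSO | probe or stimulus = depolarizing K+/Tl+ stimulus, K2SO4 and Tl2SO4 each 12.5 mM in 5x stock | dosing = single dose | incubation = dye 90 min, compound 20 min, room temperature | detection = kinetic FluxOR fluorescence, 10 s baseline plus 110 s post-stimulus | evaluation = ratio B score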
# KCNK9 inh = blocks the human KCNK9 two-pore domain potassium channel; actives 1.2% (n = 310,000); Q9NPC2; HEK293 KCNK9, FluxOR thallium flux fluorescence; hits give low values; B-score at 10 µM;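 active means ratio B-score over 3 SD below the library mean, with starting fluorescence within 5 SD of its mean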;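 further: negative B-score means less thallium flux so channel inhibition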
# hERG rescue = hERG (human) protection from proarrhythmic block | Q12809 | CHO-hERG, FluxOR thallium flux, dofetilide IC70 present | activation (rescue from dofetilide block), less the hit threshold, % at 10 µM | actives 0.51% (n = 310,000);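 active means activation above the mean of controls blocked by dofetilide plus 5 SD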;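 further: thallium influx through hERG after potassium depolarization seen as dye fluorescence rise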
# Target sequence (Q12809 whole entry, looked up): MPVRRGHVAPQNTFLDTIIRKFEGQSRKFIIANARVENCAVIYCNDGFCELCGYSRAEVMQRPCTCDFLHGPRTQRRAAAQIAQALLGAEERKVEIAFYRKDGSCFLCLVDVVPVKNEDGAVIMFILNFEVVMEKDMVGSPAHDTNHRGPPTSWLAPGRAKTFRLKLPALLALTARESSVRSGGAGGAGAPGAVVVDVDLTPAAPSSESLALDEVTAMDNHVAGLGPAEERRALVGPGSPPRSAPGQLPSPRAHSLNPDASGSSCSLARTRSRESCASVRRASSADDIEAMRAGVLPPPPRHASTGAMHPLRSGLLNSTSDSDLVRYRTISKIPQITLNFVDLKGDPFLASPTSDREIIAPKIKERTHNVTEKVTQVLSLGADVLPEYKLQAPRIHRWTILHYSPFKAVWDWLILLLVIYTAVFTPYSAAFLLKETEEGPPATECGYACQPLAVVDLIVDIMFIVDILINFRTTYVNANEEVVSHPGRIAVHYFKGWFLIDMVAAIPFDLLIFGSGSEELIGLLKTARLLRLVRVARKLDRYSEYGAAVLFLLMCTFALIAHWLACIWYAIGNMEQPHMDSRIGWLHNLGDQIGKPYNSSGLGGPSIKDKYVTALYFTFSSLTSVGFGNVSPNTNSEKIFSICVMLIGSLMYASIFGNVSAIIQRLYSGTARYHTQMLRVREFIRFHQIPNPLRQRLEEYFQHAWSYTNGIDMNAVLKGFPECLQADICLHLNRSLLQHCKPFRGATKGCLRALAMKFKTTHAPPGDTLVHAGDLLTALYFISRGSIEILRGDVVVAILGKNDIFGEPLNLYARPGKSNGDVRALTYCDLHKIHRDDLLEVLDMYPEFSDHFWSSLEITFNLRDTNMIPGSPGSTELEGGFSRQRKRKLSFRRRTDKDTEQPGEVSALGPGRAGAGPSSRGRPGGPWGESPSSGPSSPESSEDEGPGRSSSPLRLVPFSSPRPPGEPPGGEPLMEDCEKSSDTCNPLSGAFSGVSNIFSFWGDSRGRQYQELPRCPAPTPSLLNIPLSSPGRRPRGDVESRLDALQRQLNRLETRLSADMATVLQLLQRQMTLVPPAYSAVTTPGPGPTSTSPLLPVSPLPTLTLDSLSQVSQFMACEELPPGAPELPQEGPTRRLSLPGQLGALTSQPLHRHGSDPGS
# KCC2 mod = modulators of human KCC2 chloride dependent transport. actives 2.2% (n = 190,000). Q9H2X9. AID 1456. B-score of Tl+ flux slope (higher = more flux/activation; lower = inhibition) at 10 µM. KCC2 cells, thallium flux FluoZin-2 fluorescence;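 active means thallium flux slope and its plate-corrected score both differing from the plate sample mean at a set confidence after two filtering rounds, in either direction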;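 further: slope of fluorescence scaled to starting intensity during 10 to 20 s after thallium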
# KCNQ1 inh = inhibitors of human KCNQ1 potassium channel; P51787; CHO-K1 KCNQ1, FluxOR thallium flux fluorescence; hits give high values; B-score at 10 µM; actives 1.3% (n = 310,000);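 active means compounds whose thallium flux B-score, printed positive for inhibition, exceeds three library SD while starting fluorescence stays within three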;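 further: channel opened by potassium depolarization with thallium stimulus after 20 min compound exposure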
# KCNK3 inh = human KCNK3 channel inhibition, primary screen; O14649; CHO-KCNK3 thallium flux, FluxOR fluorescence; hits give low values; B-score at 10 µM; actives 0.84% (n = 340,000);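 active means B-score under library mean minus 4 SD, starting fluorescence ratio at most library mean plus 5 SD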;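 further: more negative B-score means stronger inhibition of thallium flux through KCNK3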
# KCNK9 inh conf = confirmation of human KCNK9 potassium channel inhibitors. shares compounds with KCNK9 inh. HEK293 KCNK9 cells, FluxOR thallium flux fluorescence. inhibition, % at 10 µM. actives 43% (n = 4,900);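 active means thallium signal inhibited by more than 5 SD of the compound-free buffer control wells, on both duplicate plates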;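 further: 0% = assay buffer control wells without compound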
# Kir2-1 spec = mouse Kir2.1 off-target activity of KCNK9 modulators. shares compounds with KCNK9 inh. Kir2.1 cells, FluxOR thallium flux fluorescence. inhibition, % at 10 µM. actives 4% (n = 4,900);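 active means thallium signal drop more than 5 SD beyond the mean of the no-compound control wells, seen in both duplicate plates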;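 further: signal is fluorescence rise after thallium addition divided by baseline fluorescence; plate controls were assay buffer only for no effect and full block by chlorpromazine control for full effect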
# KCNK9 uninduced = second counter-screen for KCNK9 modulators: effect in non-induced cells | actives 40% (n = 4,900) | AID 492997 | non-induced KCNK9-HEK293, FluxOR thallium flux | inhibition, % at 10 µM | shares compounds with KCNK9 inh;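 active means thallium signal drop beyond 5 SD of the untreated control mean, on both duplicate plates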;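 further: plate controls were buffer only IC0 wells for no effect and SID17386958 at its maximal inhibitory level for full effect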
# KCNK3 confirm = human KCNK3 channel inhibition, confirmation assay; shares compounds with KCNK3 inh; CHO-KCNK3 thallium flux, FluxOR fluorescence; 0% buffer, 100% carvedilol maximal block; ratio percent of control, % at 10 µM; actives 99% (n = 2,400); AID 651638;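 active means ratio percent of control, averaged over triplicates, above buffer control mean plus 5 SD, cut at about 64% in these data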;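 further: ratio is the fluorescence rise from min to max over baseline after thallium stimulus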
# KCNK3 uninduced = counter-screen for KCNK3 inhibitors: effect in non-induced cells; non-induced KCNK3 parental cells, FluxOR thallium flux; hits give low values; thallium flux ratio (lower = more inhibition) at 10 µM; actives 40% (n = 2,400); shares compounds with KCNK3 inh;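 active means thallium flux ratio, averaged over three wells, more than 5 SD below the buffer control mean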;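 further: host cells are CHO cells without KCNK3 induction; ratio is peak minus trough fluorescence over baseline then normalized to buffer controls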
# Starred values were filed as active, the others as inactive; i = inactive; . = no result shown.
SMILES,KCNQ1 act,KCNK9 inh,hERG rescue,KCC2 mod,KCNQ1 inh,KCNK3 inh,KCNK9 inh conf,Kir2-1 spec,KCNK9 uninduced,KCNK3 confirm,KCNK3 uninduced
S=C(NC1CCCCC1)N(CCc1nc2ccccc2[nH]1)C1CCCC1,i,i,-14,-0.69,i,-10*,i,i,i,118*,0.13*
COc1ccc(O)c(/C=N/Nc2nc(C)cc(-c3ccccc3)n2)c1,i,-15*,-13,.,i,-10*,51%*,i,23%*,120*,0.14*
COc1ccc(-n2nc(C(=O)NCC(=O)Nc3cc(OC)ccc3OC)c3ccccc3c2=O)cc1,i,-14*,-4,.,i,-11*,i,i,i,89*,i
CC(C)(C)c1ccc(CSc2nnc(-c3ccccn3)n2Cc2ccco2)cc1,i,-11*,-16,-1.9,i,i,66%*,42%*,40%*,126*,0.14*
c1ccc(N2CCN(c3ncnc4sc5c(c34)CCC5)CC2)cc1,i,-15*,-6,1.2,i,i,46%*,i,44%*,119*,0.15*
CCCn1c(=O)c(C(=O)Nc2ccccc2C(=O)OCC)c(O)c2ccccc21,i,-9.2*,-11,0.15,i,-8.9*,54%*,i,38%*,92*,i
COC(=O)C1=C(C)N=C2SC(C)C(=O)N2C1/C=C/c1ccccc1OC (centres undefined),i,i,-7,-1.7,i,i,.,.,.,.,.
COc1ccc(/C=N\NC(=O)c2sccc2C)cc1Cn1nc(C)cc1C,i,-8.2*,-15,.,i,-8.8*,i,i,i,88*,i
COc1ccc(/C=N\NC(=O)c2cc(O)c(O)c(O)c2)cc1CN1CCN(c2ccc(F)cc2)CC1,i,i,-11,0.58,i,i,i,i,i,.,.
CCOCCCn1c(=S)[nH]c2cc(C(=O)NCC(OC)OC)ccc2c1=O,i,i,-6,1.5,i,i,.,.,.,.,.
CNc1cc(CSC)nc(SCc2ccc(Cl)cc2Cl)n1,i,-12*,-4,0.78,i,-9.2*,56%*,i,50%*,142*,0.15*
CCN1CCC(O)(/C=C/c2ccc(C(C)C)cc2)C(C(=O)/C=C/c2ccc(C(C)C)cc2)C1 (centres undefined),.,.,.,.,.,i,.,.,.,.,.
CC1=NN(C(=O)CSCc2ccccc2)C(O)(c2ccc(Cl)cc2)C1 (centres undefined),i,-13*,-5,0.21,i,-13*,62%*,i,34%*,98*,i
O=C(NNC(=O)c1ccccc1O)c1ccc(Cl)c(S(=O)(=O)N2CCc3ccccc32)c1,i,-9.7*,-30,.,14*,-14*,32%*,i,i,116*,0.14*
O=C(CSCC(=O)N1CCCCC1)Nc1nc(-c2ccc(Cl)s2)cs1,i,i,-10,1.1,i,i,i,i,i,.,.
CCOc1ccc(C(=O)Cc2ccccc2)cc1,.,.,.,.,.,i,.,.,.,.,.
COc1ccc(NC2CCCN(C(=O)CCc3cccc(Cl)c3)C2)cc1 (centres undefined),i,i,-13,.,i,i,i,i,i,.,.
O=S(=O)(c1ccccc1)N1CCN(Cc2c(O)ccc3ccccc23)CC1,.,.,.,.,.,i,.,.,.,.,.
CC(=O)Nc1sc(C)c(C)c1C(=O)OCCOc1ccccc1,i,-13*,-8,.,i,-11*,46%*,i,46%*,125*,0.13*
N#CC(C#N)=c1ccc2c(c1)N1C3=C(CCCC3)CC3CCCCC31N=2 (centres undefined),i,-16*,-28,-1.9,14*,-9.8*,67%*,i,45%*,130*,0.11*
CCCCSc1nnc(CCCCCNC(=O)OC(C)(C)C)o1,i,i,-10,.,i,i,.,.,.,.,.
COc1ccccc1C(=O)Nc1ccc(C(=O)c2ccccc2)cc1,i,-12*,-9,-0.39,i,-13*,61%*,i,i,127*,0.13*
Cc1cnc(C(=O)OCC(=O)N(Cc2ccccc2)C(C)(C)C)cn1,.,.,.,.,.,i,.,.,.,.,.
COC(=O)/C(=C/c1ccco1)NC(=O)c1ccccc1,i,i,-4,0.051,i,i,.,.,.,.,.
Cc1cccc(C)c1NC(=O)c1ccc(-c2ccc(Cl)cc2Cl)o1,i,-16*,-8,0.12,7*,-9*,51%*,i,38%*,130*,0.14*
SMILES,KCNQ1 act,KCNK9 inh,hERG rescue,KCC2 mod,KCNQ1 inh,KCNK3 inh,KCNK9 inh conf,Kir2-1 spec,KCNK9 uninduced,KCNK3 confirm,KCNK3 uninduced
Cc1cc(C)c(S(=O)(=O)N2CCCCC2)c(C)c1N(C)S(=O)(=O)c1ccccc1,i,i,-5,-0.19,i,-8.8*,i,i,i,97*,0.16*
COC(=O)C1=C(C)NC(C)=C(C(=O)OC)C1c1ccc(-c2cc(Cl)ccc2Cl)o1,i,-9.5*,-5,0.48,i,-9.7*,38%*,i,40%*,127*,i
COCc1cc(=O)n2[nH]cc(-c3ccccc3)c2n1,i,i,-1,.,i,i,.,.,.,.,.
O=S(=O)(c1ccccc1)N1CCN=C1SCc1ccccc1Cl,i,-9.7*,-3,-1.3,i,-11*,34%*,i,44%*,114*,i
Cn1cc(CN2CCCC(C(=O)c3cc(F)ccc3F)C2)c2ccccc21 (centres undefined),i,i,-12,0.00059,i,i,i,i,i,.,.
Cc1ccc(SCCNC(=S)Nc2ccc(C)cc2C)cc1,i,i,0,-0.2,i,i,i,i,i,.,.
O=C(NCC(=O)N1CCN(c2ncccn2)CC1)c1ccccc1OC(F)F,.,.,.,.,.,i,.,.,.,.,.
COc1cccc(C2CNC3(CCCC(C)C3)c3[nH]c4ccccc4c32)c1OC (centres undefined),i,i,-5,.,i,i,.,.,.,.,.

# Source: PubChem BioAssay
